pIC50: −log10 of the molar value.
Columns and labels:
Homo sapiens [1] = species: Homo sapiens; assay: Antioxidant activity was determined by measuring the produced thiobarbituric acid reactive substance; format: functional
In short: (§1)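 Test compounds at final 1 µg/mL. Oxidation read as TBARS, expressed as nmol MDA/mg LDL and % inhibition against LDL + CuSO4 alone. Electromobility was also compared on 0.7% agarose gel.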

[2] = molecular target: T1, Sterol O-acyltransferase 2 (Homo sapiens) (UniProt O75908); assay: Inhibitory activity against human Acyl-CoA:cholesterol acyltransferase-2 at 30 ug/mL
T1 sequence (whole entry): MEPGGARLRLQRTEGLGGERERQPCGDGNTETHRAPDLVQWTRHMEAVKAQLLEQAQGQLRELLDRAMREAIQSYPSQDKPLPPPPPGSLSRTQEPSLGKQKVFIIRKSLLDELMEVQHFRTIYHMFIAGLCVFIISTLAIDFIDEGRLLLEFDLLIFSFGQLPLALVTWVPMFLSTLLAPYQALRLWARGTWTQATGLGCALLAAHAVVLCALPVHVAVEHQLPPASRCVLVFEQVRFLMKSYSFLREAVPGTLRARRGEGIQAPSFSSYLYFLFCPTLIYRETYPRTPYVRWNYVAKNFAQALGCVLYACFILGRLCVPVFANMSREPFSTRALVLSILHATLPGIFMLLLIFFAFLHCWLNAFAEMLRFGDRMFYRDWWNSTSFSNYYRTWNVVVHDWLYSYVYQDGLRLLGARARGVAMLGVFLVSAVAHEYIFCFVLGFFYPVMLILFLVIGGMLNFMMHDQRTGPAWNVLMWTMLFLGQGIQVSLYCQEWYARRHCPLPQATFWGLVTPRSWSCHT

Homo sapiens [3] = species: Homo sapiens; assay: Antioxidant activity against copper mediated low-density lipoproteins (LDL) oxidation; format: functional; in short: as §1
[4] = molecular target: T2, Sterol O-acyltransferase 2 (Homo sapiens, UniProt O75908); assay: Inhibitory activity against human Acyl-CoA:cholesterol acyltransferase-2
T2 sequence (O75908 whole entry): T1 sequence (whole entry)

Oryctolagus cuniculus = species: Oryctolagus cuniculus; assay: Compound inhibited the rHDL-particle rearrangement under presence of LDL at 37 degree C; format: functional
In short: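 rHDL particles (98 Å, 2 mg/mL preparation) were incubated at 37 °C for 24 h with human LDL (4 mg/mL preparation) and compound. Products were run on native 8–25% polyacrylamide gradient gel and stained with Coomassie to compare particle size.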

Row | Compound | Activity (Homo sapiens [1]) | inhibition [2] [%] | pIC50 (Homo sapiens [3]) | pIC50 [4] | Inhibition (Oryctolagus cuniculus) [µM]
1 | CC(C)(Sc1cc(C(C)(C)C)c(O)c(C(C)(C)C)c1)Sc1cc(C(C)(C)C)c(O)c(C(C)(C)C)c1 [PROBUCOL] | 263.1 nmol of MDA/mg of LDL |  |  |  | 
2 | O=C(CCc1ccc(O)c(O)c1)N[C@@H](CC(=O)OCc1ccccc1)C(=O)OCc1ccccc1 | 32.1 nmol of MDA/mg of LDL | > 70 | 5.52 | 4.09 | 
3 | COC(=O)[C@H](Cc1ccccc1)NC(=O)/C=C/c1ccc(O)cc1 | 269 nmol of MDA/mg of LDL | > 70 | 4.28 |  | 307
4 | COC(=O)[C@H](C)NC(=O)/C=C/c1ccc(O)c(O)c1 | 91.5 nmol of MDA/mg of LDL | 0 |  |  | 

Reference: ChEMBL document CHEMBL1137834, “Synthesis of cinnamic acid derivatives and their inhibitory effects on LDL-oxidation, acyl-CoA:cholesterol acyltransferase-1 and -2 activity, and decrease of HDL-particle size” (Bioorg Med Chem Lett, 2004)
